{"data": "Measured values collected from several papers", "organism": "Staphylococcus aureus"}
{"Compound": "Oc1c(Cl)cc(Cl)cc1-c1[nH]c(Cl)c(Cl)c1Cl", "effect on": "microbial growth", "strain": "ATCC29213 MSSA", "measurement": "MIC", "result": "0.29 µM"}
{"Compound": "O=c1ccc2nc3ccc(OCc4ccc([N+](=O)[O-])o4)cc3oc-2c1", "effect on": "microbial growth", "time": "24 h", "measurement": "MIC", "result": "> 32 µg/mL"}
{"Compound": "CO[C@@H]1[C@@H](OC(N)=O)[C@@H](O)[C@H](Oc2ccc3c(O)c(NC(=O)c4ccc(O)c(CC=C(C)C)c4)c(=O)oc3c2C)OC1(C)C", "effect on": "microbial growth", "strain": "MRSA", "setting": "drug-resistant strain, clinical isolate", "measurement": "MIC", "result": "0.25 µg/mL"}
{"Compound": "CN[C@H](CC(C)C)C(=O)N[C@H]1C(=O)N[C@@H](CC(N)=O)C(=O)N[C@H]2C(=O)N[C@H]3C(=O)N[C@H](C(=O)N[C@H](C(=O)O)c4cc(O)cc(O)c4-c4cc3ccc4O)[C@H](O)c3ccc(c(Cl)c3)Oc3cc2cc(c3O[C@@H]2O[C@H](CO)[C@@H](O)[C@H](O)[C@H]2O[C@H]2C[C@](C)(N)[C@H](O)[C@H](C)O2)Oc2ccc(cc2Cl)[C@H]1O", "effect on": "microbial killing", "strain": "ATCCBAA1717 MRSA", "measurement": "MBC", "result": "1.95 µg/mL"}
{"Compound": "CN[C@H](CC(C)C)C(=O)N[C@H]1C(=O)N[C@@H](CC(N)=O)C(=O)N[C@H]2C(=O)N[C@H]3C(=O)N[C@H](C(=O)N[C@H](C(=O)O)c4cc(O)cc(O)c4-c4cc3ccc4O)[C@H](O)c3ccc(c(Cl)c3)Oc3cc2cc(c3O[C@@H]2O[C@H](CO)[C@@H](O)[C@H](O)[C@H]2O[C@H]2C[C@](C)(N)[C@H](O)[C@H](C)O2)Oc2ccc(cc2Cl)[C@H]1O", "effect on": "microbial killing", "technique": "broth dilution", "strain": "MRSA", "setting": "drug-resistant strain", "measurement": "MBC", "result": "0.67 µM"}
{"Compound": "COc1c(N2C[C@@H]3CCCN[C@@H]3C2)c(F)cc2c(=O)c(C(=O)O)cn(C3CC3)c12", "effect on": "microbial growth", "strain": "ATCC29213", "measurement": "MIC", "result": "0.07 µM"}
{"Compound": "C[C@@H]1CN2c3c(cc4c(N5C(=O)OC[C@@H]5C)noc4c3F)CC3(C(=O)NC(=O)NC3=O)[C@H]2[C@H](C)O1", "effect on": "microbial growth", "technique": "broth dilution", "strain": "ATCC29213", "measurement": "MIC", "result": "1 µg/mL"}
{"Compound": "C[C@H]1COc2c(N3CCN(C)CC3)c(F)cc3c(=O)c(C(=O)O)cn1c23", "effect on": "microbial killing", "strain": "ATCCBAA1717 MRSA", "measurement": "MBC", "result": "0.48 µg/mL"}
{"Compound": "COc1c(N2CC3CCCNC3C2)c(F)cc2c(=O)c(C(=O)OCc3cnc([N+](=O)[O-])s3)cn(C3CC3)c12 (stereo not drawn)", "effect on": "microbial growth", "strain": "ATCC29213", "measurement": "MIC", "result": "0.09 µM"}
